Experimental data taken from ChEMBL document CHEMBL1144907, “Novel sst(4)-selective somatostatin (SRIF) agonists. 3. Analogues amenable to radiolabeling” (J Med Chem, 2003).
Numbered stars: 1 amine (or outer) side, 2 acyl side, 3 side chain; on linkers, the order of the positions; unused ones are H or OH. Bridge positions count the residues as written; N and C are the ends. Square brackets hold non-standard residues; d marks the D form. Peptide text beside a SMILES is read from it. * marks the point of attachment. Tyr(Nα-carbamoyl) = NC(=O)N[C@@H](Cc1ccc(O)cc1)C(=O)*; X3 = C[C@H](c1c[nH]c2ccccc12)[C@@H](N[*:1])C(=O)[*:2]; Trp(βS-Me) = C[C@@H](c1c[nH]c2ccccc12)[C@H](N)C(=O)O

Tests used:
[1] = molecular target: Somatostatin receptor type 4 (Homo sapiens, UniProt P31391); test: Binding affinity towards human somatostatin receptor type 4 using [125I][Leu8,D-Trp22,Tyr25]SRIF-28 as radioligand.
[2] = molecular target: Somatostatin receptor type 5 (Homo sapiens, UniProt P35346); test: Binding affinity towards human somatostatin receptor type 5 using [125I][Leu8,D-Trp22,Tyr25]SRIF-28 as radioligand.
Method in brief: (§1)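 Receptor autoradiography on 20-µm cryostat sections of pellets of cells stably expressing the cloned human receptor. Cell hosts: sst1 CHO-K1, sst2 CCL39, sst3 CCL39, sst5 CHO-K1. Sections were incubated with radioligand at 30 000 cpm/100 µL and displaced by unlabeled peptide from 0.1 to 1000 nM. SRIF-28 was run in parallel as control. IC50 was obtained by computer-assisted image quantification against calibrated isotope tissue standards.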

[3] = molecular target: Somatostatin receptor type 3 (Homo sapiens, UniProt P32745); test: Binding affinity towards human somatostatin receptor type 3 using [125I][Leu8,D-Trp22,Tyr25]SRIF-28 as radioligand.; method in brief: as §1
[4] = molecular target: Somatostatin receptor type 1 (Homo sapiens, UniProt P30872); test: Binding affinity towards human somatostatin receptor type 1 using [125I][Leu8,D-Trp22,Tyr25]SRIF-28 as radioligand.; method in brief: as §1
[5] = molecular target: Somatostatin receptor type 2 (Homo sapiens, UniProt P30874); test: Binding affinity towards human somatostatin receptor type 2 using [125I][Leu8,D-Trp22,Tyr25]SRIF-28 as radioligand.; method in brief: as §1
Chain of Somatostatin receptor type 2 (P30874 whole entry): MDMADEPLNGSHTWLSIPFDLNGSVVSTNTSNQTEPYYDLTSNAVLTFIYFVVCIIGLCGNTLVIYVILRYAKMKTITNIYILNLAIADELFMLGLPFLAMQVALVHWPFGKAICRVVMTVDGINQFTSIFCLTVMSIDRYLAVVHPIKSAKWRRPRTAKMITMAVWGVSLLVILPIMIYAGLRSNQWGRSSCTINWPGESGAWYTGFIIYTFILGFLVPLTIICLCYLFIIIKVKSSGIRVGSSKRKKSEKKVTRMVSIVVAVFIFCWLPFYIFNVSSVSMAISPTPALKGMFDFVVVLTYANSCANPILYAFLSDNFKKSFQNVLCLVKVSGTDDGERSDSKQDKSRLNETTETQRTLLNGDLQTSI

Chain of Somatostatin receptor type 1 (P30872 whole entry): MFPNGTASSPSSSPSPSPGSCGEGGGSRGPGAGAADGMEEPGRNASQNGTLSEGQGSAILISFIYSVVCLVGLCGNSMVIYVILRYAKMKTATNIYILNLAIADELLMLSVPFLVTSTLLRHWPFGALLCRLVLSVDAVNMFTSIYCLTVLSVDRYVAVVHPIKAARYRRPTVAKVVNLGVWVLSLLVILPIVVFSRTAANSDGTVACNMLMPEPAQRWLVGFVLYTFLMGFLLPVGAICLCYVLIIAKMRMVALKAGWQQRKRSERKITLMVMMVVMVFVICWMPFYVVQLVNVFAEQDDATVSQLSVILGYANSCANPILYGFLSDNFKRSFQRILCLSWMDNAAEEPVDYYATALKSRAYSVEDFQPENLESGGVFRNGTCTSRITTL
Chain of Somatostatin receptor type 4 (P31391 whole entry): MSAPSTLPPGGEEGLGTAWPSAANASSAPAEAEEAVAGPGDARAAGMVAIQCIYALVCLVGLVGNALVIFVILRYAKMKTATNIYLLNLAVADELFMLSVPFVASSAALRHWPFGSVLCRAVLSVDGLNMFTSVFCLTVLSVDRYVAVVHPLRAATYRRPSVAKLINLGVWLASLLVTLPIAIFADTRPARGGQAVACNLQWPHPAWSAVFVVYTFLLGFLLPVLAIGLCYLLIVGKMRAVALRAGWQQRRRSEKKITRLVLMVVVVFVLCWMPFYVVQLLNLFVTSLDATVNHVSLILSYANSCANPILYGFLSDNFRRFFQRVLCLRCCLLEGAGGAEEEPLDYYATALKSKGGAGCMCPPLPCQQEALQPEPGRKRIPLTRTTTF
Chain of Somatostatin receptor type 3 (P32745 whole entry): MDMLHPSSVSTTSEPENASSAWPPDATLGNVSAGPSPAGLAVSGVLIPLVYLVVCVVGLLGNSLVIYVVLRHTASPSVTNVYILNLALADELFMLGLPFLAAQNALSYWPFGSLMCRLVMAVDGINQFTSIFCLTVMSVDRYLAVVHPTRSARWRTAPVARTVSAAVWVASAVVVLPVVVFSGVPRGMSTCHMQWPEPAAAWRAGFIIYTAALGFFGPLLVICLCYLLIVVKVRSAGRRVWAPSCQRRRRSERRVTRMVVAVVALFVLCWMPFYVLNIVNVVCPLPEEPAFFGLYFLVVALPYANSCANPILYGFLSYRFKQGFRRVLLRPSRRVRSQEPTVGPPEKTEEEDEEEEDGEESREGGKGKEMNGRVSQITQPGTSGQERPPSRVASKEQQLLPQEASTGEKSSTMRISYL
Chain of Somatostatin receptor type 5 (P35346 whole entry): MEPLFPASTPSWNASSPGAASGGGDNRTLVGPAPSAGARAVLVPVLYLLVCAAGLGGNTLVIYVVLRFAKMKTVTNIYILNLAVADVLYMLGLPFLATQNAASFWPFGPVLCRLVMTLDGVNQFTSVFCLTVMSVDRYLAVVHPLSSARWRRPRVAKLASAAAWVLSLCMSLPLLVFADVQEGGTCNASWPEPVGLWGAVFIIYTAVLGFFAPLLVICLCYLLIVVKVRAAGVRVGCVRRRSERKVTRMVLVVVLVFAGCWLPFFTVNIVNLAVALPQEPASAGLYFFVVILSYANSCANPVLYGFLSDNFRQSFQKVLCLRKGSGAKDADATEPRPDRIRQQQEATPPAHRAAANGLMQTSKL

| Compound | IC50 [1] | IC50 [2] | IC50 [3] | IC50 [4] | IC50 [5] |
| --- | --- | --- | --- | --- | --- |
| COC(=O)[C@H](CCCN=C(N)N)NC(=O)CCCc1c(-c2ccccc2)[nH]c2c(F)cc(F)cc12 | 4.2 nM | – | – | – | – |
| C[C@@H]1NC(=O)[C@H](Cc2ccccc2)NC(=O)[C@@H](NC(=O)[C@@H](N)Cc2ccc(O)c(I)c2)CSSC[C@@H](C(=O)O)NC(=O)[C@H](Cc2ccccc2)NC(=O)[C@H]([C@@H](C)O)NC(=O)[C@H](CCCCN)NC(=O)[C@H](Cc2c[nH]c3ccccc23)NC1=O | 3.5 nM | > 1000 nM | 1020 nM | > 1000 nM | > 1000 nM |
| C[C@@H](O)[C@@H]1NC(=O)[C@H](CCCCN)NC(=O)[C@@H](Cc2c[nH]c3ccccc23)NC(=O)[C@H](Cc2ccc(O)cc2)NC(=O)[C@H](Cc2ccccc2)NC(=O)[C@@H](N)CSSC[C@@H](C(=O)O)NC(=O)[C@H](Cc2ccccc2)NC1=O | 1.8 nM | 20.3 nM | 35.7 nM | 117 nM | 25.7 nM |
| C[C@@H]1NC(=O)[C@H](Cc2ccccc2)NC(=O)[C@@H](N)CSSC[C@@H](C(=O)O)NC(=O)[C@H](Cc2ccccc2)NC(=O)[C@H]([C@@H](C)O)NC(=O)[C@H](CCCCN)NC(=O)[C@H](Cc2c[nH]c3ccccc23)NC1=O | – | – | – | > 1000 nM | – |
| C[C@@H]1NC(=O)[C@H](Cc2ccccc2)NC(=O)[C@@H](N)CSSC[C@@H](C(=O)O)NC(=O)[C@H](Cc2ccccc2)NC(=O)[C@H]([C@@H](C)O)NC(=O)[C@H](CCCCN)NC(=O)[C@@H](Cc2c[nH]c3ccccc23)NC1=O | – | – | – | > 1000 nM | – |
| C[C@@H](O)[C@@H]1NC(=O)[C@H](CCCCN)NC(=O)[C@H](Cc2c[nH]c3ccccc23)NC(=O)[C@H](Cc2ccc(N)cc2)NC(=O)[C@H](Cc2ccccc2)NC(=O)[C@@H](NC(N)=O)CSSC[C@@H](C(=O)O)NC(=O)[C@H](Cc2ccc(O)cc2)NC1=O | – | – | – | – | > 1000 nM |
| C[C@@H](O)[C@@H]1NC(=O)[C@H](CCCCN)NC(=O)[C@H](Cc2c[nH]c3ccccc23)NC(=O)[C@H](Cc2ccccc2)NC(=O)[C@H](Cc2ccccc2)NC(=O)[C@@H](N)CSSC[C@@H](C(=O)O)NC(=O)[C@H](Cc2ccccc2)NC1=O (H-CFFWKTFC-OH; disulfide 1-8) | 0.7 nM | 14 nM | 13 nM | 5.3 nM | 130 nM |
| C[C@@H](O)[C@@H]1NC(=O)[C@H](CCCCN)NC(=O)[C@@H](Cc2c[nH]c3ccccc23)NC(=O)[C@H](Cc2ccccc2)NC(=O)[C@H](Cc2ccccc2)NC(=O)[C@@H](N)CSSC[C@@H](C(=O)O)NC(=O)[C@H](Cc2ccccc2)NC1=O (H-CFF[dW]KTFC-OH; disulfide 1-8) | 1.8 nM | 46 nM | 13 nM | 27 nM | 41 nM |
| C[C@@H](O)[C@@H]1NC(=O)[C@H](CCCCN)NC(=O)[C@H](Cc2c[nH]c3ccccc23)NC(=O)[C@H](Cc2ccccc2)NC(=O)[C@H](Cc2ccccc2)NC(=O)[C@@H](NC(=O)[C@@H](N)Cc2ccc(O)cc2)CSSC[C@@H](C(=O)O)NC(=O)[C@H](Cc2ccccc2)NC1=O (H-YCFFWKTFC-OH; disulfide 2-9) | 1.6 nM | – | 57 nM | 13 nM | 179 nM |
| CC(O)[C@@H]1NC(=O)[C@H](CCCCN)NC(=O)[C@H](Cc2c[nH]c3ccccc23)NC(=O)[C@H](Cc2ccc(N)cc2)NC(=O)C(Cc2ccccc2)NC(=O)C(NC(N)=O)CSSC[C@@H](C(=O)O)NC(=O)[C@H](Cc2ccccc2)NC1=O (single isomer, unassigned) | 1.5 nM | > 1000 nM | – | – | > 1000 nM |
| C[C@@H](O)[C@@H]1NC(=O)[C@H](CCCCN)NC(=O)[C@@H](Cc2c[nH]c3ccccc23)NC(=O)[C@H](Cc2ccccc2)NC(=O)[C@H](Cc2ccccc2)NC(=O)[C@@H](NC(N)=O)CSSC[C@@H](C(=O)O)NC(=O)[C@H](Cc2ccc(O)cc2)NC1=O (stereo in doubt) | 1 nM | – | 16 nM | 55 nM | 52 nM |
| C[C@@H]1NC(=O)[C@H](Cc2ccccc2)NC(=O)[C@@H](NC(=O)[C@H](Cc2ccc(O)cc2)NC(N)=O)CSSC[C@@H](C(=O)O)NC(=O)[C@H](Cc2ccccc2)NC(=O)[C@H]([C@@H](C)O)NC(=O)[C@H](CCCCN)NC(=O)[C@H](Cc2c[nH]c3ccccc23)NC1=O ({Tyr(Nα-carbamoyl)}-CFAWKTFC-OH; disulfide 1-8) | 2.4 nM | > 1000 nM | – | > 1000 nM | – |

Now from value to molecule:

| IC50 [1] | IC50 [2] | IC50 [3] | IC50 [4] | IC50 [5] | Compound |
| --- | --- | --- | --- | --- | --- |
| 8.8 nM | 990 nM | 325 nM | > 1000 nM | > 1000 nM | C[C@@H](O)[C@@H]1NC(=O)[C@H](CCCCN)NC(=O)[C@H](Cc2c[nH]c3ccccc23)NC(=O)[C@H](Cc2ccc(N)cc2)NC(=O)[C@H](Cc2ccccc2)NC(=O)[C@@H](NC(=O)[C@H](Cc2ccc(O)c(I)c2)NC(N)=O)CSSC[C@@H](C(=O)O)NC(=O)[C@H](Cc2ccccc2)NC1=O |
| 5.6 nM | – | 381 nM | > 1000 nM | 46 nM | C[C@@H]1NC(=O)[C@H](Cc2ccccc2)NC(=O)[C@@H](NC(=O)[C@@H](N)Cc2ccc(O)cc2)CSSC[C@@H](C(=O)O)NC(=O)[C@H](Cc2ccccc2)NC(=O)[C@H]([C@@H](C)O)NC(=O)[C@H](CCCCN)NC(=O)[C@@H]([C@@H](C)c2c[nH]c3ccccc23)NC1=O |
| 2.1 nM | – | > 1000 nM | 99 nM | 561 nM | C[C@@H](O)[C@@H]1NC(=O)[C@H](CCCCN)NC(=O)[C@H](Cc2c[nH]c3ccccc23)NC(=O)[C@H](CCCN)NC(=O)[C@H](Cc2ccccc2)NC(=O)[C@@H](NC(=O)[C@H](Cc2ccc(O)cc2)NC(N)=O)CSSC[C@@H](C(=O)O)NC(=O)[C@H](Cc2ccccc2)NC1=O |
| 1.3 nM | 63 nM | 22 nM | 27 nM | 54 nM | C[C@@H](O)[C@@H]1NC(=O)[C@H](CCCCN)NC(=O)[C@H](Cc2c[nH]c3ccccc23)NC(=O)[C@H](Cc2ccc(O)cc2)NC(=O)[C@H](Cc2ccccc2)NC(=O)[C@@H](N)CSSC[C@@H](C(=O)O)NC(=O)[C@H](Cc2ccccc2)NC1=O |
| – | – | > 1000 nM | – | – | C[C@@H](O)[C@@H]1NC(=O)[C@H](CCCCN)NC(=O)[C@H](Cc2c[nH]c3ccccc23)NC(=O)[C@H](Cc2ccc(N)cc2)NC(=O)[C@H](Cc2ccccc2)NC(=O)[C@@H](N)CSSC[C@@H](C(=O)O)NC(=O)[C@H](Cc2ccccc2)NC1=O |
| – | – | – | > 1000 nM | – | C[C@@H](O)[C@@H]1NC(=O)[C@H](CCCCN)NC(=O)[C@@H](Cc2c[nH]c3ccccc23)NC(=O)[C@H](Cc2ccc(N)cc2)NC(=O)[C@H](Cc2ccccc2)NC(=O)[C@@H](NC(N)=O)CSSC[C@@H](C(=O)O)NC(=O)[C@H](Cc2ccc(O)cc2)NC1=O |
| – | – | – | > 1000 nM | – | C[C@@H]1NC(=O)[C@H](Cc2ccccc2)NC(=O)[C@@H](NC(=O)[C@@H](N)Cc2ccc(O)cc2)CSSC[C@@H](C(=O)O)NC(=O)[C@H](Cc2ccccc2)NC(=O)[C@H]([C@@H](C)O)NC(=O)[C@H](CCCCN)NC(=O)[C@H](Cc2c[nH]c3ccccc23)NC1=O |
| 1.8 nM | 221 nM | 330 nM | 21 nM | 27 nM | C[C@@H](O)[C@@H]1NC(=O)[C@H](CCCCN)NC(=O)[C@H]([C@@H](C)c2c[nH]c3ccccc23)NC(=O)[C@H](Cc2ccccc2)NC(=O)[C@H](Cc2ccccc2)NC(=O)[C@@H](N)CSSC[C@@H](C(=O)O)NC(=O)[C@H](Cc2ccccc2)NC1=O (H-CFF[Trp(βS-Me)]KTFC-OH; disulfide 1-8) |
| 4 nM | 42 nM | 53 nM | 49 nM | 40 nM | C[C@H](c1c[nH]c2ccccc12)[C@H]1NC(=O)[C@H](Cc2ccccc2)NC(=O)[C@H](Cc2ccccc2)NC(=O)[C@@H](N)CSSC[C@@H](C(=O)O)NC(=O)[C@H](Cc2ccccc2)NC(=O)[C@H]([C@@H](C)O)NC(=O)[C@H](CCCCN)NC1=O (H-CFF[X3]KTFC-OH; disulfide 1-8) |
| 0.9 nM | – | 116 nM | 88 nM | 48 nM | C[C@@H](O)[C@@H]1NC(=O)[C@H](CCCCN)NC(=O)[C@H]([C@@H](C)c2c[nH]c3ccccc23)NC(=O)[C@H](Cc2ccccc2)NC(=O)[C@H](Cc2ccccc2)NC(=O)[C@@H](NC(=O)[C@@H](N)Cc2ccc(O)cc2)CSSC[C@@H](C(=O)O)NC(=O)[C@H](Cc2ccccc2)NC1=O (H-YCFF[Trp(βS-Me)]KTFC-OH; disulfide 2-9) |
| 0.51 nM | 4.8 nM | 8.2 nM | 10.3 nM | 15.5 nM | C[C@@H](O)[C@@H]1NC(=O)[C@H](CCCCN)NC(=O)[C@@H](Cc2c[nH]c3ccccc23)NC(=O)[C@H](Cc2ccccc2)NC(=O)[C@H](Cc2ccccc2)NC(=O)[C@@H](N)CSSC[C@@H](C(=O)O)NC(=O)[C@H](Cc2ccc(O)cc2)NC1=O (stereo in doubt) |
| 1.3 nM | 24 nM | 10 nM | 6.5 nM | 43 nM | C[C@@H](O)[C@@H]1NC(=O)[C@H](CCCCN)NC(=O)[C@H](Cc2c[nH]c3ccccc23)NC(=O)[C@H](Cc2ccccc2)NC(=O)[C@H](Cc2ccccc2)NC(=O)[C@@H](N)CSSC[C@@H](C(=O)O)NC(=O)[C@H](Cc2ccc(O)cc2)NC1=O (stereo in doubt) |
